Experimental data collected from several papers.
Protocols differ between the studies behind these lines.
Cell line: A2780
Observed: cell growth or viability

Compound | test | setting | endpoint | result
CC[C@]1(O)C[C@H]2CN(CCc3c([nH]c4ccccc34)[C@@](C(=O)OC)(c3cc4c(cc3OC)N(C=O)[C@H]3[C@@](O)(C(=O)OC)[C@H](OC(C)=O)[C@]5(CC)C=CCN6CC[C@]43[C@@H]65)C2)C1 | fluorescence | 72 h | IC50 | 0.22 nM
C[C@H]1O[C@@H](n2cc(F)c(=O)[nH]c2=O)[C@H](O)[C@@H]1O | CCK-8 | 48 h | IC50 | > 50000 nM
CC[C@@H]1C=CC(=O)O[C@@H]1C[C@@H](O)[C@H](C)[C@H](OC)[C@@H](C)Cc1ccc(F)cc1 | MTT | 48 h | GI50 | 215 nM
COc1ccc(C(=O)O[C@@H]2CN3Cc4c(cc5c(c4OC)OCO5)[C@@]24C=C[C@H](OC)C[C@@H]34)cc1OC | WST-1 | – | IC50 | 6000 nM
C/C=C/C[C@H](C)[C@@H](OC)[C@@H](C)[C@H](O)C[C@H]1OC(=O)C=C[C@H]1CC | MTT | 48 h | GI50 | 41 nM
CCC[C@H](Nc1nc(-c2ccc(NC(=O)NCC)c(OC)c2)ncc1C)c1cccnc1 | fluorescence | 72 h | IC50 | 54.6 nM
COc1c2c(cc3c1OCO3)[C@]13C=C[C@H](OC)C[C@H]1N(C2)C[C@H]3OC(=O)c1cccc(C)c1 | WST-1 | – | IC50 | > 10000 nM
CC(=O)O[C@H]1C(=O)[C@@]2(C)[C@H]([C@H](OC(=O)c3ccccc3)[C@]3(O)C[C@H](OC(=O)[C@H](O)[C@@H](NC(=O)c4ccccc4)c4ccccc4)C(C)=C1C3(C)C)[C@]1(OC(C)=O)CO[C@@H]1C[C@@H]2O | CCK-8 | 72 h | IC50 | 8.2 nM
CC[C@@H]1C=CC(=O)O[C@@H]1C[C@@H](O)[C@H](C)[C@H](OC)[C@@H](C)Cc1ccccc1 | MTT | 48 h | GI50 | 81.9 nM
COc1cccc(C(=O)O[C@@H]2CN3Cc4c(cc5c(c4OC)OCO5)[C@@]24C=C[C@H](OC)C[C@@H]34)c1 | WST-1 | – | IC50 | > 10000 nM
